The nature of data set [1]: Clearance in rat at 1 mg/kg, po or 1 mg/kg, iv. It is filed as ADME, organism-based. The following applies: in vivo.
Data set [2] is described as follows: Clearance in dog at 0.1 mg/kg, po or 0.1 mg/kg, iv. The following applies: in vivo. Format: ADME, organism-based, Canis lupus familiaris.
Data set [3] in a line: Half-life in rat at 1 mg/kg, po or 1 mg/kg, iv. It is filed as ADME, organism-based. The following applies: in vivo.
Data set [4] can be described thus: AUC in rat at 1 mg/kg, po. Also on record: dose 1 mg/kg. The following applies: in vivo. It is filed as ADME, organism-based.
A short description of data set [5]: Half-life in mouse at 5 mg/kg, po or 2 mg/kg, iv. Format: ADME, organism-based. The following applies: in vivo.
In the next data set the target is T1, Cytochrome P450 2B6 (Homo sapiens, UniProt P20813).
T1 sequence (P20813 whole entry): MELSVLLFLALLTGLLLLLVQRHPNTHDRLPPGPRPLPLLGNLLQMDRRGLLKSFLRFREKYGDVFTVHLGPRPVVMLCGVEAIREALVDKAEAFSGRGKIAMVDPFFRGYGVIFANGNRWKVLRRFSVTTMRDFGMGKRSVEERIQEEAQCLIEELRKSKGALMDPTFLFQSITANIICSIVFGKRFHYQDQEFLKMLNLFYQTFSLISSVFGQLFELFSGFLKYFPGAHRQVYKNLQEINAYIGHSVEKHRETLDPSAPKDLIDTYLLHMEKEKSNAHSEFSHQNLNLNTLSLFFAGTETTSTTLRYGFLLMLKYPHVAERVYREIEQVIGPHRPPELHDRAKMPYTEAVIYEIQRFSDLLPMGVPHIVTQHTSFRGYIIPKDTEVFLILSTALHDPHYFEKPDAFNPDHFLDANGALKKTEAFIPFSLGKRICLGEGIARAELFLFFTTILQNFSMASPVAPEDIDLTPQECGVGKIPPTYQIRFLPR
As to the kind of experiment: Inhibition of CYP2B6 (unknown origin). Format: ADME.

Data set [6] is described as follows: Tmax in rat at 1 mg/kg, po or 1 mg/kg, iv. It is filed as ADME, organism-based. The following applies: in vivo.
The species named for the next data set is Homo sapiens. The experiment in a line: Inhibition of calcium channel (unknown origin) at 10 uM by patch clamp technique relative to control.
In data set [7] the target is Sphingosine 1-phosphate receptor 1 (Homo sapiens, UniProt P21453). The experiment in a line: Agonist activity at human S1P1 expressed in CHO cell membranes assessed as stimulation of [35S]-GTPgamma-S binding measured after 45 mins by liquid scintillation counting method. Also on record: species or system Cell membrane. An outline of the steps:
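S1P1/CHO cell membranes at 3 μg protein/well with 3-fold compound dilutions. [35S]GTPγS 0.2 nM final, 45 min at room temperature. Filter-plate capture, water washes, scintillation counting. EC50 taken at 50% of each compound's own Ymax.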

The target of a further data set is Cytochrome P450 2C9 (Homo sapiens, UniProt P11712). As to the kind of experiment: Inhibition of CYP2C9 (unknown origin). It is filed as ADME.

Some results are limits rather than exact numbers.

Sequence of Cytochrome P450 2C9 (P11712 whole entry): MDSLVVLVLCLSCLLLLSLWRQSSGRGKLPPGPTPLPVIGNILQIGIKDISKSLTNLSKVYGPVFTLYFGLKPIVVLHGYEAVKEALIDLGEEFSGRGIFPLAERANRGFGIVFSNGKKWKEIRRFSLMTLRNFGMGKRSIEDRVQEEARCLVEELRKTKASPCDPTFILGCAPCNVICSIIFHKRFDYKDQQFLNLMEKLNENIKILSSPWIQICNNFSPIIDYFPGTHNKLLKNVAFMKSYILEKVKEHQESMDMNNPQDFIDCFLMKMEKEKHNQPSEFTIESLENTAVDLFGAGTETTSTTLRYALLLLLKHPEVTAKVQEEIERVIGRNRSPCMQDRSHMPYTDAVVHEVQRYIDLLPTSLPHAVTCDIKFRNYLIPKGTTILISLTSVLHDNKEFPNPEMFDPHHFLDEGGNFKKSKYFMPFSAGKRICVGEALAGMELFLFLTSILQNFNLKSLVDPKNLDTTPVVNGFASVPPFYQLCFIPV
Sequence of Sphingosine 1-phosphate receptor 1 (P21453 whole entry): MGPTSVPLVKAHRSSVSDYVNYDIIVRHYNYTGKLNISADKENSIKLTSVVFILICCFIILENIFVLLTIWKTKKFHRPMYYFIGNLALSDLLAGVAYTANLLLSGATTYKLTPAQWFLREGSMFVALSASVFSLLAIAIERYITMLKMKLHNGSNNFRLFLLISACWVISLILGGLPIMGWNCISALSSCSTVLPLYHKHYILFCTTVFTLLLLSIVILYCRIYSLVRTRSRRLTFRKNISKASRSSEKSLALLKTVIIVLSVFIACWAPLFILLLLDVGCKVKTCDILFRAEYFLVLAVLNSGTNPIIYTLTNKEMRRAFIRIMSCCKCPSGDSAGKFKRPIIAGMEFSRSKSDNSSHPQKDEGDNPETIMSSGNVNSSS

As for `O=C(O)C1CN(Cc2ccc3c(c2)CCc2c-3noc2-c2onc(-c3ccccc3)c2C(F)(F)F)C1`, the clearance turned out to be 8.5 mL/min/kg in [1] and 1.4 mL/min/kg in data set [2]. Further, the half-life in data set [3] was 7.9 h; in data set [5] it was 15 h. Moreover, the AUC in data set [4] was found to be 1.5 µM·h. In addition, the concentration for half-maximal inhibition (IC50) against Cytochrome P450 2B6 and against Cytochrome P450 2C9 was above 40 µM throughout. In addition, the Tmax in data set [6] worked out at 4 h. Besides, the inhibition in the data set listed under Homo sapiens turned out to be 11%. Moreover, the EC50 in data set [7] came to 0.00059 µM.

What is called half-life is the time in which the quantity being followed falls by half. Higher therefore signals slow loss. In general, AUC refers to the area under the concentration-time curve, a measure of exposure. Read a high AUC as more exposure. One may read the IC50 as the midpoint of a concentration-inhibition curve. A low value points to higher potency. As usually defined, the Tmax is the time from dosing to the highest level. For orientation: inhibition means the percentage by which the read-out fell short of the control. By EC50 is commonly meant the midpoint of the concentration-response curve.

(Values after ChEMBL document CHEMBL4680083, “Identification of Tricyclic Agonists of Sphingosine-1-phosphate Receptor 1 (S1P) Employing Ligand-Based Drug Design” (J Med Chem, 2016).)
